Data as given in ChEMBL document CHEMBL3792365, “Dioxol and dihydrodioxin analogs of 2- and 3-phenylacetonitriles as potent anti-cancer agents with nanomolar activity against a variety of human cancer cells” (2016).
The source made the active and inactive calls. No cut-off for these calls is given here.

Tests used:
K562 = assay: Growth inhibition of human K562 cells after 48 hrs by sulforhodamine B assay; format: functional; conditions: K562, 48 h
Method in brief: (§1)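 Five-dose testing against a 60-line human tumor cell panel. GI50 is the drug concentration giving a 50% reduction in net protein increase relative to untreated control cells.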

[1] = Growth inhibition of human MOLT4 cells after 48 hrs by sulforhodamine B assay; format: functional; conditions: MOLT-4, 48 h
Method in brief: (§2)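 Five-dose concentration series run across a panel of 60 human tumour cell lines. GI50 is taken as the drug concentration giving a 50% reduction in net protein increase relative to untreated control cells.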

[2] = Growth inhibition of human RPMI8226 cells after 48 hrs by sulforhodamine B assay; format: functional; conditions: RPMI-8226, 48 h; method in brief: as §2
SR = assay: Growth inhibition of human SR cells after 48 hrs by sulforhodamine B assay; format: functional; method in brief: as §2
[3] = Growth inhibition of human HOP62 cells after 48 hrs by sulforhodamine B assay; format: functional; conditions: HOP-62, 48 h; method in brief: as §1
NCI-H23 = assay: Growth inhibition of human NCI-H23 cells after 48 hrs by sulforhodamine B assay; format: functional; conditions: NCI-H23, 48 h; method in brief: as §2
[4] = Growth inhibition of human HCT15 cells after 48 hrs by sulforhodamine B assay; format: functional; conditions: HCT-15, 48 h; method in brief: as §1
HT-29 = assay: Growth inhibition of human HT-29 cells after 48 hrs by sulforhodamine B assay; format: functional; conditions: HT-29, 48 h; method in brief: as §1
KM12 = assay: Growth inhibition of human KM12 cells after 48 hrs by sulforhodamine B assay; format: functional; conditions: KM12, 48 h; method in brief: as §1
[5] = Growth inhibition of human SW620 cells after 48 hrs by sulforhodamine B assay; format: functional; conditions: SW-620, 48 h; method in brief: as §2
[6] = Growth inhibition of human SF268 cells after 48 hrs by sulforhodamine B assay; format: functional; conditions: SF-268, 48 h; method in brief: as §2
[7] = Growth inhibition of human SNB19 cells after 48 hrs by sulforhodamine B assay; format: functional; conditions: SNB-19, 48 h; method in brief: as §2
[8] = Growth inhibition of human LOXIMVI cells after 48 hrs by sulforhodamine B assay; format: functional; conditions: LOX IMVI; method in brief: as §1
[9] = Growth inhibition of human OVCAR4 cells after 48 hrs by sulforhodamine B assay; format: functional; conditions: OVCAR-4, 48 h; method in brief: as §2
786-0 = assay: Growth inhibition of human 786-0 cells after 48 hrs by sulforhodamine B assay; format: functional; conditions: 786-0, 48 h; method in brief: as §1
A498 = assay: Growth inhibition of human A498 cells after 48 hrs by sulforhodamine B assay; format: functional; conditions: A498, 48 h; method in brief: as §1
ACHN = assay: Growth inhibition of human ACHN cells after 48 hrs by sulforhodamine B assay; format: functional; method in brief: as §1
[10] = Growth inhibition of human Caki1 cells after 48 hrs by sulforhodamine B assay; format: functional; conditions: CAKI-1, 48 h; method in brief: as §1
[11] = Growth inhibition of human UO31 cells after 48 hrs by sulforhodamine B assay; format: functional; conditions: UO-31, 48 h
Method in brief: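 Five-dose testing across the 60-line human tumour cell panel. GI50 is the drug concentration that gives a 50% reduction in net protein increase relative to control cells.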

[12] = Growth inhibition of human DU145 cells after 48 hrs by sulforhodamine B assay; format: functional; conditions: DU-145, 48 h; method in brief: as §1
MCF7 = assay: Growth inhibition of human MCF7 cells after 48 hrs by sulforhodamine B assay; format: functional; conditions: MCF7, 48 h; method in brief: as §1
[13] = Growth inhibition of human Hs 578T cells after 48 hrs by sulforhodamine B assay; format: functional; method in brief: as §1
MDA-MB-468 = assay: Growth inhibition of human MDA-MB-468 cells after 48 hrs by sulforhodamine B assay; format: functional; conditions: MDA-MB-468, 48 h; method in brief: as §1
Tubulin (Homo sapiens) [14] = biological target: T1, Tubulin (Homo sapiens) (UniProt P68371+Q9H4B7+P0DPH7+P68366+Q13509+Q71U36+P04350+Q3ZCM7+P07437+P68363+Q9BQE3+Q6PEY2+Q13885+Q9BVA1+Q9BUF5); assay: Inhibition of tubulin polymerization (unknown origin) in rapid phase assessed as polymerization rate at 10 uM (reference value: 8.6 +/- 0.4 x 10^-4AU/sec); format: protein-complex assay
Tubulin (Homo sapiens) [15] = biological target: T1, Tubulin (Homo sapiens); assay: Inhibition of tubulin polymerization (unknown origin) in rapid phase assessed as polymerization rate at 100 uM (reference value: 8.6 +/- 0.4 x 10^-4AU/sec); format: protein-complex assay
Tubulin (Homo sapiens) [16] = biological target: T1, Tubulin (Homo sapiens); assay: Induction of tubulin depolymerization (unknown origin) in slow phase assessed as depolymerization rate at 10 uM (reference value: 1.3 +/- 0.1 10^-5AU/sec); format: protein-complex assay
Tubulin (Homo sapiens) [17] = biological target: T1, Tubulin (Homo sapiens); assay: Induction of tubulin depolymerization (unknown origin) in slow phase assessed as depolymerization rate at 100 uM (reference value: 1.3 +/- 0.1 10^-5AU/sec); format: protein-complex assay
Tubulin (Homo sapiens) [18] = biological target: T1, Tubulin (Homo sapiens); assay: Inhibition of tubulin polymerization (unknown origin) in rapid phase; format: protein-complex assay
Tubulin (Homo sapiens) [19] = biological target: T1, Tubulin (Homo sapiens); assay: Induction of tubulin depolymerization (unknown origin) in slow phase; format: protein-complex assay
Tubulin (Homo sapiens) [20] = biological target: T1, Tubulin (Homo sapiens); assay: Inhibition of tubulin polymerization (unknown origin) in rapid phase assessed as polymerization rate at 10 to 100 uM; format: protein-complex assay
Tubulin (Homo sapiens) [21] = biological target: T1, Tubulin (Homo sapiens); assay: Induction of tubulin depolymerization (unknown origin) in slow phase assessed as depolymerization rate at 10 to 100 uM; format: protein-complex assay

SMILES | GI50 [1] [nM] | GI50 [2] [nM] | GI50 (SR) [nM] | GI50 [3] [nM] | GI50 (NCI-H23) [nM] | GI50 [4] [nM] | GI50 (KM12) [nM] | GI50 [5] [nM] | GI50 [6] [nM] | GI50 [7] [nM] | GI50 [8] [nM] | GI50 [9] [nM] | GI50 (786-0) [nM] | GI50 (A498) [nM] | GI50 (ACHN) [nM] | GI50 [11] [nM] | GI50 [12] [nM] | GI50 (MCF7) [nM] | GI50 [13] [nM] | GI50 (MDA-MB-468) [nM] | other results
COc1ccc(/C=C(\C#N)c2ccc3c(c2)OCO3)c2ccccc12 | 3710 | 3850 | 5440 | 2140 | 5090 | 750 | 2390 | 720 | 9340 | 4240 | 3960 | 3790 | 4380 | 410 | 4240 | 6240 | 3490 | 610 | 2630 | 510 | GI50 (K562): 530 nM; GI50 (HT-29): 1600 nM; GI50 [10]: 2060 nM
COc1ccc(/C(C#N)=C/c2ccc3c(c2)OCCO3)cc1 | > 100000 | > 100000 | 2760 | > 100000 | > 100000 | 2100 | 4260 | 3930 | > 100000 | > 100000 |  | 24900 | 35800 | > 100000 | > 100000 | > 100000 | > 100000 | 3010 | > 100000 | 4290 | GI50 [10]: > 100000 nM
COc1ccc(/C=C(\C#N)c2ccc3c(c2)OCO3)cc1 | 450 | 490 | 50 | 300 | 860 | 70 | 70 | 120 | 730 | 750 | 570 |  | 18900 | 200 | 520 | 580 | 590 | 80 | 460 | 280 | GI50 (K562): 40 nM; GI50 (HT-29): 60 nM; Activity (Tubulin (Homo sapiens) [14]): 8 ×10⁻⁴ AU/sec; Activity (Tubulin (Homo sapiens) [15]): 8.9 ×10⁻⁴ AU/sec; Activity (Tubulin (Homo sapiens) [16]): 1.8 ×10⁻⁵ AU/sec; Activity (Tubulin (Homo sapiens) [17]): 2 ×10⁻⁵ AU/sec
N#C/C(=C\c1cccc2ccccc12)c1ccc2c(c1)OCO2 | 4990 | 4490 | 1600 | 3770 | 6450 | 1770 | 3770 | 3720 | 8990 | 6290 | 4220 | 8250 | 5620 | 1170 | 4520 | 6480 | 6940 | 1990 | 3540 | 2110 | GI50 (K562): 790 nM; GI50 (HT-29): 3020 nM; GI50 [10]: 4180 nM
COc1cc(/C(C#N)=C/c2ccc3c(c2)OCCO3)cc(OC)c1OC | 620 | 60 | 60 | 50 | 160 | 40 | 50 | 40 | 110 | 190 | 60 | 260 | 40 | 30 | 80 |  | 130 | 40 | 70 | 30 | GI50 [10]: 50 nM; inhibition (Tubulin (Homo sapiens) [18]): Dose-dependent effect; Activity (Tubulin (Homo sapiens) [19]): Dose-dependent effect; Activity (Tubulin (Homo sapiens) [14]): 6.9 ×10⁻⁴ AU/sec; Activity (Tubulin (Homo sapiens) [15]): 2 ×10⁻⁴ AU/sec; Activity (Tubulin (Homo sapiens) [16]): 1.6 ×10⁻⁵ AU/sec; Activity (Tubulin (Homo sapiens) [17]): 3.2 ×10⁻⁵ AU/sec
N#C/C(=C\c1cc2ccccc2s1)c1ccc2c(c1)OCO2 | 70 | 190 | 30 | 70 | 320 | 40 | 50 | 50 | 1640 | 230 | 50 | 1270 | 880 | 30 | 60 | 80 | 210 | 90 | 80 | 380 | GI50 (K562): 40 nM; GI50 (HT-29): 30 nM; GI50 [10]: 50 nM; inhibition (Tubulin (Homo sapiens) [20]): inactive; Activity (Tubulin (Homo sapiens) [21]): inactive
COc1ccc(/C=C(\C#N)c2ccc3c(c2)OCO3)c(OC)c1 | 2810 | 3230 | 530 | 3300 | 6330 | 870 | 2250 | 1230 | 9360 | 6950 | 5330 | 1650 | 4930 | 1330 | 4920 | 6660 | 3620 | 850 | 3620 | 690 | GI50 (K562): 390 nM; GI50 (HT-29): 710 nM
COc1ccc(/C(C#N)=C/c2ccc3c(c2)OCCO3)cc1OC | 8850 | 4810 | 930 | 2980 | 6610 | 730 | 1590 | 1040 | 5380 | 4080 | 4920 | 11200 | 3880 | 1350 | 7610 | 5010 | 4690 | 860 | 5560 | 1110 | GI50 [10]: 2920 nM
